CHOP inh: inhibitors of CHOP promoter induction, primary screen, cell-based, unfolded protein response, luciferase reporter. CHO-K1 CHOP-promoter luciferase, tunicamycin-induced, 15-18 h. inhibition, % at 10 µM. 220,000 tested, 3.8% active. AID 2732, 2010;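 active means compounds that reduced the stress-induced luciferase reporter signal by more than about 70% of percent inhibition, limit read from the data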
Beta apoptosis: inhibitors of cytokine-induced beta cell apoptosis, primary screen, luminescence; INS-1E cytokine-induced death, ATP luminescence, 48 h; percent of positive-control rescue, neutral wells zero; protection from apoptosis, % (no concentration beside the values); 300,000 tested, 0.8% active;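 active means Every replicate reaches about 75%, or at least half do and their mean reaches it too, limit read from the data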;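 further: higher means more ATP so stronger rescue from cytokine killing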
CSC inhib: cancer stem cell viability inhibitors, primary screen, luminescence. AID 2717, 2010. inhibition, % at 7.5 µM. cancer stem cell-like cells viability. 300,000 tested, 1.1% active; in the data active means inhibition above about 75%; tested in HMLE shEcad cells
GRIN3A LBD mod: binders of NR3A ligand-binding domain, primary screen, biophysical, differential scanning fluorimetry, uHTS; Glutamate receptor ionotropic, NMDA 3A (GRIN3A) ligand-binding domain; NR3A LBD differential scanning fluorimetry, Tm shift; 0% = protein alone, 100% = glycine-bound protein; Tm shift relative to glycine control, % at 25 µM; 340,000 tested, 2.5% active;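 active means melting temperature shift of at least 10% of the positive control shift, at one fixed dose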
T cruzi inh: inhibitors of intracellular T. cruzi growth, primary screen, luminescence, NIH3T3 host cells | T. cruzi beta-gal in NIH3T3, 90 h | inhibition, % (no concentration beside the values) | 300,000 tested, 1.4% active | AID 1885, 2009;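 active means mean inhibition across valid replicates above about 55%, limit read from the data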;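 further: signal also drops with host cell toxicity which is not excluded here; higher percent means less beta-gal luminescence so fewer parasites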
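Test system: β-gal T. cruzi (Tulahuen C4) inside NIH/3T3 cells / Quantity: 5,000 cells/well / Measured by: luminescence from GalScreen with 0.05% NP40, read after 60 min / Medium: DMEM plus 2% FBS / Measure: parasite load inhibition, % / Reagent: Tulahuen C4 trypomastigotes, 5000/well / Schedule: co-culture of at least 90 h after 3 h attachment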
PREPL inhibitor: PREPL enzyme inhibitors, primary screen, biochemical, fluorescence polarization; AID 2751, 2010; inhibition, % at 5.96 µM; recombinant PREPL, fluorescence polarization activity-based probe; Prolyl endopeptidase-like (Homo sapiens), Q4J6C6; 320,000 tested, 0.68% active; in the data active means inhibition above about 43%
Target sequence (Q4J6C6 whole entry, looked up): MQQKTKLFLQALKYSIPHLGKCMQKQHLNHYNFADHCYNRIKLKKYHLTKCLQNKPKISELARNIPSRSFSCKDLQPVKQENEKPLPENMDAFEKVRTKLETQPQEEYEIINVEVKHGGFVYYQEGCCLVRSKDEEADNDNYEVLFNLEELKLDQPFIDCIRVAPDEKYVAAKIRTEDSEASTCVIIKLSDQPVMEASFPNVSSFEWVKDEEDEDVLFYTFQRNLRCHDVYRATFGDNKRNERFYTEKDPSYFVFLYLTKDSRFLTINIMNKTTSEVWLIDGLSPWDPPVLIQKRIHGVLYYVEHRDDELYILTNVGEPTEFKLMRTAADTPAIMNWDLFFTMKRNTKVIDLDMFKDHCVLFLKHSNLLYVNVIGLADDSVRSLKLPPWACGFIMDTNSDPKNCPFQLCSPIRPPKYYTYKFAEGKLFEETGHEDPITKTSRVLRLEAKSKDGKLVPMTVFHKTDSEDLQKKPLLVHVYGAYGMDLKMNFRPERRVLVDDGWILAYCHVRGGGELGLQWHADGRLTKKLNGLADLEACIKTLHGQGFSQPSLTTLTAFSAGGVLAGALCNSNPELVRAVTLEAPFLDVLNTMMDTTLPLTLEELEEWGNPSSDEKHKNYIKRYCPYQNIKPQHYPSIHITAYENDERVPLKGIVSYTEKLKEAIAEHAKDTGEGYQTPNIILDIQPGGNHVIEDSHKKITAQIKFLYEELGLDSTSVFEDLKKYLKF
Hits are given with their value. An excerpt weighted towards active compounds, which were near 6.7% of everything screened.

O=C(N1CCCC1)C(F)(F)Oc1ccc(F)cc1 was read as CHOP inh inactive, Beta apoptosis inactive, CSC inhib inactive, GRIN3A LBD mod inactive, T cruzi inh inactive and PREPL inhibitor inactive.
Screening COc1ccc(-c2nc(NC(=O)c3[nH]c(C)c(C(C)=O)c3C)sc2C)cc1 returned CHOP inh inactive, Beta apoptosis inactive, CSC inhib inactive, GRIN3A LBD mod inactive, T cruzi inh inactive and PREPL inhibitor inactive.
`O=C(Nc1c(F)cccc1F)C1CCN(C(=O)c2cccs2)CC1` gave Beta apoptosis inactive, CSC inhib inactive, GRIN3A LBD mod inactive, T cruzi inh inactive and PREPL inhibitor inactive.
`C[C@H]1COC(=O)[C@@H](NC(=O)OCC2c3ccccc3-c3ccccc32)C/C=C\C[C@H](CC(=O)NCCO)C(=O)N1` gave Beta apoptosis inactive, GRIN3A LBD mod inactive and PREPL inhibitor inactive.
`S=C(Nc1ccc(Cl)cc1Cl)Nc1ccccc1Oc1ccccc1` gave CHOP inh 78, Beta apoptosis inactive, CSC inhib inactive, GRIN3A LBD mod inactive, T cruzi inh inactive and PREPL inhibitor inactive.
Screening Cc1nc2cc(NC(=O)c3ccc(Br)s3)ccc2s1 returned Beta apoptosis inactive, CSC inhib inactive, GRIN3A LBD mod 24.8, T cruzi inh inactive and PREPL inhibitor inactive.
COc1ccc(NC(=O)CSc2ncn(-c3ccccc3)n2)cc1Cl was read as CHOP inh inactive, Beta apoptosis inactive, GRIN3A LBD mod 28, T cruzi inh inactive and PREPL inhibitor inactive.
`CC1CN(C(=O)COc2ccc3c(-c4ccccc4)cc(=O)oc3c2)CC(C)O1` (centres undefined) gave Beta apoptosis inactive, CSC inhib inactive, GRIN3A LBD mod inactive and PREPL inhibitor inactive.
`CC(Oc1ccccc1F)C(=O)Nc1ccc2ccccc2c1` (centres undefined) gave CHOP inh 88, Beta apoptosis inactive, CSC inhib inactive, GRIN3A LBD mod inactive, T cruzi inh inactive and PREPL inhibitor inactive.
For BrC(/C=N/Nc1nc(N2CCOCC2)nc(N2CCOCC2)n1)=C/c1ccccc1 the results were CHOP inh 82, Beta apoptosis inactive, CSC inhib inactive, GRIN3A LBD mod inactive, T cruzi inh inactive and PREPL inhibitor inactive.
For Cc1cc(C(=O)CSc2nc3ccc(Cl)cc3[nH]2)c(C)n1Cc1ccco1 the results were Beta apoptosis inactive, CSC inhib inactive, GRIN3A LBD mod inactive, T cruzi inh inactive and PREPL inhibitor inactive.
`CC1CC(C)CN(CCOc2cccc(Cl)c2Cl)C1` (centres undefined) gave CHOP inh 73, Beta apoptosis inactive, CSC inhib inactive, GRIN3A LBD mod inactive, T cruzi inh inactive and PREPL inhibitor inactive.
Screening COc1ccc(OC)c(C2=C[N+](=O)C(C)(C)C(C)(C)N2[O-])c1 returned CHOP inh inactive, Beta apoptosis inactive, CSC inhib inactive, GRIN3A LBD mod inactive, T cruzi inh inactive and PREPL inhibitor inactive.
Screening Cc1ccc(NC(=O)/C=C/C(=O)O)c(NC(=O)c2ccccc2)c1 returned Beta apoptosis inactive, CSC inhib inactive, GRIN3A LBD mod inactive, T cruzi inh inactive and PREPL inhibitor inactive.
For NC(=O)[C@@H]1CC2(CC(c3cccc(NC(=O)CC(c4ccccc4)c4ccccc4)c3)=NO2)CN1C(=O)[C@@H]1CCC(=O)N1 (some centres undefined) the results were CHOP inh inactive, Beta apoptosis inactive, CSC inhib inactive, GRIN3A LBD mod inactive, T cruzi inh inactive and PREPL inhibitor inactive.
`FC(F)Oc1ccc(NC(=S)NNc2ccnc3cc(Cl)ccc23)cc1` gave CHOP inh inactive, Beta apoptosis inactive, CSC inhib inactive, GRIN3A LBD mod inactive, T cruzi inh inactive and PREPL inhibitor inactive.
Cc1ccc(-c2csc3ncnc(NS(=O)(=O)c4ccc(Cl)cc4)c23)cc1 was read as CHOP inh inactive, Beta apoptosis inactive, CSC inhib 82, GRIN3A LBD mod 16, T cruzi inh inactive and PREPL inhibitor inactive.
`CC(=O)Nc1ccc(-c2nnc(SCC(=O)n3c4c(c5ccccc53)CCCC4)n2C)cc1` gave CHOP inh 78, GRIN3A LBD mod inactive and T cruzi inh inactive.
Screening COc1ccc2[nH]c3c(c2c1)CCNC3=O returned Beta apoptosis inactive, CSC inhib inactive, GRIN3A LBD mod inactive, T cruzi inh inactive and PREPL inhibitor inactive.
For C=CCNc1nc(C(=O)OCC(=O)N(Cc2ccccc2)C(C)C)cs1 the results were Beta apoptosis inactive, CSC inhib inactive, GRIN3A LBD mod inactive and PREPL inhibitor inactive.
For COc1ccc(/C=N/NC(=O)COc2ccc(Cl)cc2Cl)cc1Cn1nc(C)cc1C the results were CHOP inh 93.0, Beta apoptosis inactive, CSC inhib inactive, GRIN3A LBD mod inactive, T cruzi inh inactive and PREPL inhibitor inactive.
Screening Cc1cccn2c(=O)c3cc(C(=O)NC4CCCCC4)c(=N)n(Cc4ccccc4)c3nc12 returned Beta apoptosis inactive, CSC inhib inactive, GRIN3A LBD mod inactive, T cruzi inh 58 and PREPL inhibitor inactive.
For CC(C)C(NS(=O)(=O)c1cccc2nsnc12)C(=O)Nc1nc2ccc(Cl)cc2s1 (centres undefined) the results were CHOP inh 88, GRIN3A LBD mod inactive, T cruzi inh inactive and PREPL inhibitor inactive.
Screening CC(Sc1nnc(Cc2ccccc2)n1C)C(=O)NC1CC1 (centres undefined) returned GRIN3A LBD mod inactive and PREPL inhibitor inactive.
`Cc1cccc(C)c1NC(=O)COC(=O)c1ccc([N+](=O)[O-])o1` gave CHOP inh inactive, Beta apoptosis inactive, CSC inhib inactive, GRIN3A LBD mod inactive, T cruzi inh inactive and PREPL inhibitor inactive.
O=C(CSc1nc(-c2ccc(F)cc2)cc(C(F)(F)F)n1)Nc1ccc2c(c1)OCO2 was read as CHOP inh 73, Beta apoptosis inactive, CSC inhib inactive, GRIN3A LBD mod inactive, T cruzi inh inactive and PREPL inhibitor inactive.
CC(=O)Nc1ccc(-c2csc(Nc3ccc(Cl)cn3)n2)cc1 was read as CHOP inh inactive, Beta apoptosis inactive, CSC inhib inactive, GRIN3A LBD mod 26.2, T cruzi inh inactive and PREPL inhibitor inactive.
For Cc1sc2nc(C(C)Nc3ccccc3N3CCOCC3)[nH]c(=O)c2c1C (centres undefined) the results were CHOP inh 75, Beta apoptosis inactive, CSC inhib inactive, GRIN3A LBD mod inactive, T cruzi inh inactive and PREPL inhibitor inactive.
Screening CCCN1CCC(NC23CC4CC(CC(C4)C2)C3)CC1 returned Beta apoptosis inactive, CSC inhib inactive, T cruzi inh inactive and PREPL inhibitor inactive.
`CCn1cc(C(=O)OCC(=O)OC2CC(C)CCC2C(C)C)c(=O)c2ccc(C)nc21` (centres undefined) gave CHOP inh 89, Beta apoptosis inactive, CSC inhib inactive, GRIN3A LBD mod inactive, T cruzi inh inactive and PREPL inhibitor inactive.
O=C(O)/C=C/c1cccc2c1OCCO2 was read as CHOP inh inactive, Beta apoptosis inactive, CSC inhib inactive, GRIN3A LBD mod inactive, T cruzi inh inactive and PREPL inhibitor inactive.

Compound activity deposited in PubChem BioAssay by several laboratories.
